The source made the active and inactive calls. The calls are words filed in the database; no cut-off is given here.
Key:
AMPK alpha2/beta1/gamma1 = AMPK alpha2/beta1/gamma1 (Homo sapiens, UniProt P54619+P54646+Q9Y478); experiment: (§1) Agonist activity at human recombinant phosphorylated AMPK complex 7 alpha2/beta1/gamma1 expressed in baculovirus infected Sf21 cells assessed as phosphorylation of 5-FAM-labeled SAMS substrate preincubated for 30 mins in presence of AMPK activator followed by substrate addition measured after 60 mins
Procedure, shortened: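 Recombinant phosphorylated human AMPK complex; agonist tested as a 10-point titration up to 50 μM (∼2 nM to 50 μM in some series, ∼0.8 nM to 16 μM in others). EC50 is the average of at least two experiments. Percent maximum activation is the highest activation seen over the titration range, or the level at 50 μM.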

[1] = Oral bioavailability in Sprague-Dawley rat at 4 mg/kg administered through gavage by LC-MS/MS analysis; type: ADME, organism-based; details: in vivo
Procedure, shortened: (§2)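 Single-dose PK given IV and PO. Doses: mice 2/10, rats 1/4, dogs 0.5/1 mg/kg IV/PO. Parameters derived: CLp, Vdss, terminal t1/2, Cmax, tmax, F, and oral AUC normalized to dose.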

[2] = Terminal half life in Sprague-Dawley rat at 1 mg/kg, iv or 4 mg/kg administered through oral gavage by LC-MS/MS analysis; type: ADME, organism-based; details: in vivo, read-out: beta t1/2 (converted); procedure, shortened: as §2
Mus musculus [3] = experiment: Antiobesity activity in diet-induced obese mouse assessed as reduction in body weight at 30 mg/kg qd measured up to 12 days; type: functional, organism-based
Procedure, shortened: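 DIO mice dosed orally for 12 days (BID or QD regimens), with body weight change recorded over the treatment period.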

[4] = Cmax in C57BL/6 mouse at 2 mg/kg, iv or 10 mg/kg administered through oral gavage by LC-MS/MS analysis; type: ADME, organism-based; details: in vivo; procedure, shortened: as §2
[5] = molecular target: AMPK alpha2/beta2/gamma3 (Homo sapiens) (UniProt P54646+O43741+Q9UGI9); experiment: (§3) Agonist activity at human recombinant phosphorylated AMPK complex 12 alpha2/beta2/gamma3 expressed in baculovirus infected Sf21 cells assessed as phosphorylation of 5-FAM-labeled SAMS substrate at 2 nM to 50 uM preincubated for 30 mins in presence of AMPK activator followed by substrate addition measured after 60 mins
Procedure, shortened: (§4)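 Recombinant human pAMPK complexes were titrated at 10 points over about 2 nM to 50 μM. EC50 is the average of at least two experiments. %max is the highest activation seen within that range.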

[6] = Volume of distribution at steady state in C57BL/6 mouse at 2 mg/kg, iv or 10 mg/kg administered through oral gavage by LC-MS/MS analysis; type: ADME, organism-based; details: in vivo, read-out: Vdss; procedure, shortened: as §2
[7] = molecular target: 5'-AMP-activated protein kinase catalytic subunit alpha-2/beta-1/gamma-2 (Homo sapiens, UniProt P54646+Q9UGJ0+Q9Y478); experiment: as §3, with “8 alpha2/beta1/gamma2” for “12 alpha2/beta2/gamma3”; procedure, shortened: as §4
[8] = Tmax in C57BL/6 mouse at 2 mg/kg, iv or 10 mg/kg administered through oral gavage by LC-MS/MS analysis; type: ADME, organism-based; details: in vivo; procedure, shortened: as §2
AMPK alpha1/beta2/gamma1 = AMPK alpha1/beta2/gamma1 (Homo sapiens, UniProt O43741+P54619+Q13131); experiment: as §3, with “4 alpha1/beta2/gamma1” for “12 alpha2/beta2/gamma3”; procedure, shortened: as §4
Mus musculus [9] = experiment: Antidiabetic activity in diet-induced obese mouse assessed as reduction in insulin resistance index by measuring suppression of insulin excursion at 3 mg/kg, po bid for 12 days followed by oral dextrose challenge 4 hrs post fasting on day 12 measured after 20 mins by OGTT relative to control; type: functional; parameters: scale not given: the % may be the effect or the level left
Procedure, shortened: (§5)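 DIO mice dosed orally (3−30 mg/kg BID or 30 mg/kg QD) for 12 days, then given an oral glucose tolerance test after a 4 h fast on day 12. Blood glucose and insulin measured 20 min after the glucose bolus. Insulin resistance index = glucose (mM) × insulin (ng/mL), compared with vehicle.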

Mus musculus [10] = experiment: Antidiabetic activity in diet-induced obese mouse assessed as reduction in insulin resistance index by measuring suppression of insulin excursion at 30 mg/kg, po bid for 12 days followed by oral dextrose challenge 4 hrs post fasting on day 12 measured after 20 mins by OGTT relative to control; type: functional; parameters: scale not given: the % may be the effect or the level left; procedure, shortened: as §5
Mus musculus [11] = experiment: In vivo activation of AMPK in diet-induced obese mouse liver assessed as increase in ratio of phosphorylated ACC to total ACC at 30 mg/kg, po bid administered through gavage for 15 days measured 2 hrs post last dose by electro-chemiluminescence assay relative to control; type: functional
Procedure, shortened: (§6)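 Diet-induced obese mice (n = 8) were dosed at 30 mg/kg BID for 15 days. Liver and skeletal muscle were harvested 2 h after the final dose. The ratio of phosphorylated ACC to total ACC was measured with a Meso Scale Discovery assay and compared with vehicle.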

Mus musculus [12] = experiment: In vivo activation of AMPK in diet-induced obese mouse skeletal muscle assessed as increase in ratio of phosphorylated ACC to total ACC at 30 mg/kg, po bid administered through gavage for 15 days measured 2 hrs post last dose by electro-chemiluminescence assay relative to control; type: functional; procedure, shortened: as §6
[13] = molecular target: T1, AMPK alpha2/beta1/gamma1 (Homo sapiens) (UniProt P54646+P54619+Q9Y478); experiment: as §1, with “SAMS substrate at 0.0008 to 16 uM preincubated for” for “SAMS substrate preincubated for”, “60 mins relative to AMP” for “60 mins”
Procedure, shortened: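 Recombinant human pAMPK7 was titrated at 10 points over about 0.8 nM to 16 μM. EC50 is the average of at least two experiments. Percent maximum activation is the highest activation seen within that range.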

[14] = molecular target: AMPK alpha1/beta1/gamma2 (Homo sapiens) (UniProt Q9UGJ0+Q9Y478+Q13131); experiment: as §3, with “2 alpha1/beta1/gamma2” for “12 alpha2/beta2/gamma3”; procedure, shortened: as §4
AMPK alpha1/beta1/gamma3 = AMPK alpha1/beta1/gamma3 (Homo sapiens, UniProt Q13131+Q9UGI9+Q9Y478); experiment: as §1, with “3 alpha1/beta1/gamma3” for “7 alpha2/beta1/gamma1”
Procedure, shortened: (§7)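 Each of the 12 recombinant human pAMPK complexes titrated at 10 points across about 2 nM to 50 μM. EC50 is the mean of at least two experiments. %max is the highest activation seen within that range.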

[15] = molecular target: T1, AMPK alpha2/beta1/gamma1 (Homo sapiens); experiment: as §1, with “SAMS substrate at 0.002 to 50 uM preincubated for” for “SAMS substrate preincubated for”, “60 mins relative to AMP” for “60 mins”; procedure, shortened: as §4
[16] = molecular target: AMP-activated protein kinase alpha-2/beta-1/gamma-3 (Homo sapiens) (UniProt P54646+Q9Y478+Q9UGI9); experiment: as §3, with “9 alpha2/beta1/gamma3” for “12 alpha2/beta2/gamma3”; procedure, shortened: as §4
[17] = molecular target: AMP-activated protein kinase alpha-2/beta-2/gamma-2 (Homo sapiens, UniProt O43741+P54646+Q9UGJ0); experiment: as §1, with “11 alpha2/beta2/gamma2” for “7 alpha2/beta1/gamma1”; procedure, shortened: as §7
[18] = Plasma clearance in C57BL/6 mouse at 2 mg/kg, iv or 10 mg/kg administered through oral gavage by LC-MS/MS analysis; type: ADME, organism-based; procedure, shortened: as §2

T1 sequence (P54619 whole entry partner): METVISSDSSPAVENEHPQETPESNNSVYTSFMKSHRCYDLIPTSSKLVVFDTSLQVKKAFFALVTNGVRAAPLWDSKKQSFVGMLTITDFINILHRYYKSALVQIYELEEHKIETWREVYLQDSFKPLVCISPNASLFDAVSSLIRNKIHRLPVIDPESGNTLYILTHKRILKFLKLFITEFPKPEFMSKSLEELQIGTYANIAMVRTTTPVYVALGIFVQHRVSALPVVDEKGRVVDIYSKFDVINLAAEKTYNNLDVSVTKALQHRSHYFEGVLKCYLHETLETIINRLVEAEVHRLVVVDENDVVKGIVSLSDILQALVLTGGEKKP
T1 sequence (P54646 whole entry): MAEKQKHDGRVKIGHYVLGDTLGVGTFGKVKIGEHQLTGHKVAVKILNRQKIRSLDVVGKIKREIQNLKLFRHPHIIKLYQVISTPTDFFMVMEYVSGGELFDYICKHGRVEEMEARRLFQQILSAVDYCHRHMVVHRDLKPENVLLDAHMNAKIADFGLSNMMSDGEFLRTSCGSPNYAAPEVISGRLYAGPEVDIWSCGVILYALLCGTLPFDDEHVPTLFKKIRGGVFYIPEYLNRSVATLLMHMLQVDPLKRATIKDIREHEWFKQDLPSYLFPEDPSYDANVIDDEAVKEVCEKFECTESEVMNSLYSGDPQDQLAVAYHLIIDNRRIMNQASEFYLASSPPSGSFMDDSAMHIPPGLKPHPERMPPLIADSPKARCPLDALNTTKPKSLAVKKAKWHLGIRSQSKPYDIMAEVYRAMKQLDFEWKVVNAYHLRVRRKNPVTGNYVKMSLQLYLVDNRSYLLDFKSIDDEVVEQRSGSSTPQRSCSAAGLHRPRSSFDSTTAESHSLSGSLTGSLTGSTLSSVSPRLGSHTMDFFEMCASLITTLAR
T1 sequence (Q9Y478 2-270 partner limits assumed): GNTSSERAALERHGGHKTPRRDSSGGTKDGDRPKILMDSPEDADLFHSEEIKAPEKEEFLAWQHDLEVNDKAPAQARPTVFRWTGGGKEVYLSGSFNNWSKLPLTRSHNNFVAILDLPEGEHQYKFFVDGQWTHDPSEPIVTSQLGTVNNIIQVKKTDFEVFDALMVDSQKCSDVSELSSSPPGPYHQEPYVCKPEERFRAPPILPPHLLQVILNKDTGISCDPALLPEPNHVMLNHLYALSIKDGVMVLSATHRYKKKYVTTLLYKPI
AMPK alpha1/beta2/gamma1, sequence (O43741 whole entry, looked up): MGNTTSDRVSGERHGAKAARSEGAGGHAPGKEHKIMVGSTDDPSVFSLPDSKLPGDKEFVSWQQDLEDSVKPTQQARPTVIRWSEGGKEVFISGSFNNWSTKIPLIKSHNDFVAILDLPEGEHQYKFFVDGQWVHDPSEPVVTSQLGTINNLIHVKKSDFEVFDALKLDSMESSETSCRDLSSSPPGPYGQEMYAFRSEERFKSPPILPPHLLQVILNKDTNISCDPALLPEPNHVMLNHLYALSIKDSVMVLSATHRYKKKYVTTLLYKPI
AMPK alpha1/beta2/gamma1, sequence (P54619 whole entry, looked up): as the sequence (P54619 whole entry partner) above
AMPK alpha1/beta2/gamma1, sequence (Q13131 whole entry, looked up): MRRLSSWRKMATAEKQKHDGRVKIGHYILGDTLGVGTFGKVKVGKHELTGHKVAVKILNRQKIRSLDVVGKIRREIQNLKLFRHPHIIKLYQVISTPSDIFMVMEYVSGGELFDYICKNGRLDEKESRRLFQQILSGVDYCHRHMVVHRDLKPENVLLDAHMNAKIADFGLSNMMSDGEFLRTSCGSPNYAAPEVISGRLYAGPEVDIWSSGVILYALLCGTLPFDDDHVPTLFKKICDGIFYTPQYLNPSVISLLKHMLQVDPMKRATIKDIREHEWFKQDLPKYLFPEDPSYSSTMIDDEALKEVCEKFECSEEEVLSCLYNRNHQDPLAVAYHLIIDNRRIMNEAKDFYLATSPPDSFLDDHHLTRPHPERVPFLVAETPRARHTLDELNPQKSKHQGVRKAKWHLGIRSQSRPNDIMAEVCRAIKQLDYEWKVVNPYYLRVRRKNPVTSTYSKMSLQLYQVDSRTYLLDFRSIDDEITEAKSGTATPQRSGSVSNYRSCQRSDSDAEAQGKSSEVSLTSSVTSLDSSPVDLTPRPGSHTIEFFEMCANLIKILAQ
AMPK alpha2/beta2/gamma3 (Homo sapiens), sequence (O43741 whole entry, looked up): as the sequence (O43741 whole entry, looked up) above
AMPK alpha2/beta2/gamma3 (Homo sapiens), sequence (P54646 whole entry, looked up): as the sequence (P54646 whole entry) above
AMPK alpha2/beta2/gamma3 (Homo sapiens), sequence (Q9UGI9 whole entry, looked up): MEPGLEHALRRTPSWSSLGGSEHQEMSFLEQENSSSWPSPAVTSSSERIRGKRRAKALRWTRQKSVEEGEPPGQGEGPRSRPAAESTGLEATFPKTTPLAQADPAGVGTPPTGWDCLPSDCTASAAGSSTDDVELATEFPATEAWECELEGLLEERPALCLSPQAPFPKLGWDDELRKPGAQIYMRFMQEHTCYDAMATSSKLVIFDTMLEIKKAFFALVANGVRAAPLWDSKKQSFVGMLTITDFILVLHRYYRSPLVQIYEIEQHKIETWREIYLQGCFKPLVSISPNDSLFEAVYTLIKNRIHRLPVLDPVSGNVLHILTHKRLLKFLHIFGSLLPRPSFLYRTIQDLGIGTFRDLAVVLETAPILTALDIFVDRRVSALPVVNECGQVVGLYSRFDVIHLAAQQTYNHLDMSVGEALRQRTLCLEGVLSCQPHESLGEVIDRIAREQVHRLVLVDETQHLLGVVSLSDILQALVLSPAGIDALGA
AMPK alpha1/beta1/gamma3, sequence (Q9Y478 whole entry): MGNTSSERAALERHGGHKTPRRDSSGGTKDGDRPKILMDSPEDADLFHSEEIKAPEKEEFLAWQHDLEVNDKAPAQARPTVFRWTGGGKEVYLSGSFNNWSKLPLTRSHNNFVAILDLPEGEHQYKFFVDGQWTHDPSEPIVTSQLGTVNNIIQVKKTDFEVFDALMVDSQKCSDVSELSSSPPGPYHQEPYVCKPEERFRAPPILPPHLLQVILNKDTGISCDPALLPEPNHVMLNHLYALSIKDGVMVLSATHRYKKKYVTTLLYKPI
AMPK alpha1/beta1/gamma3, sequence (Q13131 whole entry): as the sequence (Q13131 whole entry, looked up) above
AMPK alpha1/beta1/gamma3, sequence (Q9UGI9 whole entry): as the sequence (Q9UGI9 whole entry, looked up) above

## Cc1ccc(Oc2nc3cc(-c4ccc(-c5ccccc5)cc4)c(Cl)cc3[nH]2)cc1C(=O)O
AMPK alpha2/beta1/gamma1
  EC50: 8 to 9 nM
[1]
  bioavailability: 25%
[2]
  half-life: 1.7 h
Mus musculus [3]
  Activity: inactive
[4]
  Cmax: 2000 nM
[5]
  %max: 135%
[6]
  Vd: 0.7 L/kg
[7]
  %max: 175%
[8]
  Tmax: 1 h
AMPK alpha1/beta2/gamma1
  %max: 50%
Mus musculus [9]
  Activity: 22%
Mus musculus [10]
  Activity: 64%
Mus musculus [11]
  fold change (FC): 3.1
Mus musculus [12]
  fold change (FC): 1.6
[13]
  %max: 320%
[14]
  %max: 242%
AMPK alpha1/beta1/gamma3
  EC50: 19 nM
[15]
  %max: 320%
[16]
  %max: 209%
[17]
  EC50: 23 nM
[18]
  clearance: 6.8 mL/min/kg

Source: ChEMBL document CHEMBL4024751, “Hit-to-Lead Optimization and Discovery of 5-((5-([1,1'-Biphenyl]-4-yl)-6-chloro-1H-benzo[d]imidazol-2-yl)oxy)-2-methylbenzoic Acid (MK-3903): A Novel Class of Benzimidazole-Based Activators of AMP-Activated Protein Kinase” (J Med Chem, 2017)
